Results taken from ChEMBL document CHEMBL1127399, “4,7 beta-Dimethyl-4-azacholestan-3-one (MK-386) and related 4-azasteroids as selective inhibitors of human type 1 5 alpha-reductase” (J Med Chem, 1994).

Legend:
[1] = molecular target: T1, 3-oxo-5-alpha-steroid 4-dehydrogenase 1 (Homo sapiens, UniProt P18405); test: Inhibition of type 1 steroid-5-alpha-reductase
T1 sequence (P18405 whole entry): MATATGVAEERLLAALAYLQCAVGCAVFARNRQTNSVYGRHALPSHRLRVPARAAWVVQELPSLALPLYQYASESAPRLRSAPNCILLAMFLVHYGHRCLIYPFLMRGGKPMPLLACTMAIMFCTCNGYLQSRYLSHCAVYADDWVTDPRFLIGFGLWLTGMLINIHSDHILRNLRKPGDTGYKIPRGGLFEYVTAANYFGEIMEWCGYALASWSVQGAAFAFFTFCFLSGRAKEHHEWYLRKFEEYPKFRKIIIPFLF
How it was run: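 Baculovirus-expressed recombinant human type 1 5α-reductase preincubated 18 h at 4 °C with inhibitor (0.1–1000 nM, serial dilutions from ethanol) in 40 mM sodium phosphate pH 7.0, 500 μM NADPH, 1 mM DTT, 1 mg/mL BSA. Reaction started with [7-³H]testosterone (final 0.3 μM) plus NADPH, 90 min at 37 °C; T and DHT separated by HPLC. IC50, mean of ≥3 determinations.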

[2] = molecular target: T2, 3-oxo-5-alpha-steroid 4-dehydrogenase 2 (Homo sapiens, UniProt P31213); test: Inhibition of type 2 steroid-5-alpha-reductase
T2 sequence (P31213 whole entry): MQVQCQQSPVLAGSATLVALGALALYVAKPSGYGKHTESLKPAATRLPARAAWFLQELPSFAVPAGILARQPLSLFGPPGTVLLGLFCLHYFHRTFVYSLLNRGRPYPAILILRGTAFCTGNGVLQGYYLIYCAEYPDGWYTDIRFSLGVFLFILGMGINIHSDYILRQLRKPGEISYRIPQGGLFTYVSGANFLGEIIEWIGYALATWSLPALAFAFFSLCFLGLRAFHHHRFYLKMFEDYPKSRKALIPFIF
How it was run: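 Baculovirus-expressed recombinant human type 2 5α-reductase preincubated 18 h at 4 °C with inhibitor (1–10 000 nM, serially diluted from ethanol) in 40 mM sodium citrate pH 5.5, 500 μM NADPH, 1 mM DTT, 1 mg/mL BSA. Conversion of [7-³H]testosterone to DHT monitored by HPLC. IC50 averaged over at least three determinations.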

Row | IC50 [1] [nM] | IC50 [2] [nM] | Compound
1 | > 1000 | 0.6 | CC(C)(C)NC(=O)[C@H]1CC[C@H]2[C@@H]3CC=C4C=C(C(=O)O)CC[C@]4(C)[C@H]3CC[C@]12C [EPRISTERIDE]
2 | 8.6 | 1050 | CC[C@H]1C=C2NC(=O)CC[C@]2(C)C2CC[C@]3(C)C(C(C)CCCC(C)C)CCC3C21 (stereo not given in full)
3 | 5 |  | CC(C)CCCC(C)C1CCC2C3CCC4NC(=O)C=C[C@]4(C)C3CC[C@]12C (stereo not given in full)
4 | 2.6 | 280 | CC(C)CCCC(C)C1CCC2C3C(CC[C@]12C)[C@@]1(C)CCC(=O)NC1C[C@@H]3C (stereo not given in full)
5 | 0.9 | 154 | CC(C)CCCC(C)[C@H]1CCC2C3C(CC[C@@]21C)[C@@]1(C)CCC(=O)N(C)C1C[C@@H]3C (stereo not given in full)
6 | 0.6 | 147 | CC(C)CCCC(C)C1CCC2C3C(CC[C@]12C)[C@@]1(C)CCC(=O)N(C)C1=C[C@@H]3C (stereo not given in full)
7 | > 1000 | 2170 | CC(C)CCCC(C)C1CCC2C3C(CC[C@]12C)[C@@]1(C)CCC(=O)N(C)C1=C[C@@H]3c1ccccc1 (stereo not given in full)
8 | 2 | 125 | CC(C)CCCC(C)C1CCC2C3C(CC[C@]12C)[C@@]1(C)C=CC(=O)N(C)C1C[C@@H]3C (stereo not given in full)
9 | 2.6 | 218 | CC(C)CCCC(C)C1CCC2C3CCC4NC(=O)CC[C@]4(C)C3CC[C@]12C (stereo not given in full)
10 | 4.3 |  | CC(C)CCCC(C)C1CCC2C3CC=C4N(C)C(=O)CC[C@]4(C)C3CC[C@]12C (stereo not given in full)
11 | 1.7 | 218 | CC(C)CCCC(C)C1CCC2C3CCC4N(C)C(=O)CC[C@]4(C)C3CC[C@]12C (stereo not given in full)
12 | 8.4 | 5.4 | CCC[C@H]1C=C2N(C)C(=O)CC[C@]2(C)C2CC[C@]3(C)C(C(C)CCCC(C)C)CCC3C21 (stereo not given in full)
13 | 20 | 580 | CCC[C@H]1CC2N(C)C(=O)CC[C@]2(C)C2CC[C@]3(C)C(C(C)CCCC(C)C)CCC3C21 (stereo not given in full)
14 | 1.6 | 298 | CC(C)CCCC(C)C1CCC2C3C(CC[C@]12C)[C@@]1(C)C=CC(=O)NC1C[C@@H]3C (stereo not given in full)
15 | > 1000 | 443 | CC(C)CCCC(C)C1CCC2C3C(CC[C@]12C)[C@@]1(C)CCC(=O)NC1C[C@@H]3c1ccccc1 (stereo not given in full)
16 | > 1000 | 1340 | CC(C)CCCC(C)C1CCC2C3C(CC[C@]12C)[C@@]1(C)CCC(=O)NC1=C[C@@H]3c1ccccc1 (stereo not given in full)
17 | 58 | 713 | CCC[C@H]1C=C2NC(=O)CC[C@]2(C)C2CC[C@]3(C)C(C(C)CCCC(C)C)CCC3C21 (stereo not given in full)
18 | 19.1 |  | CC(C)CCCC(C)C1CCC2C3CC=C4NC(=O)CC[C@]4(C)C3CC[C@]12C (stereo not given in full)
19 | 134 | 428 | CC(C)CCCC(C)C1CCC2C3C(CC[C@]12C)[C@@]1(C)CCC(=O)N(C)C1C[C@@H]3c1ccccc1 (stereo not given in full)
20 | 2.5 | 859 | CC(C)CCCC(C)C1CCC2C3C(CC[C@]12C)[C@@]1(C)CCC(=O)NC1=C[C@@H]3C (stereo not given in full)
21 | 5.7 | 330 | CC[C@H]1CC2N(C)C(=O)CC[C@]2(C)C2CC[C@]3(C)C(C(C)CCCC(C)C)CCC3C21 (stereo not given in full)
22 | 3.3 | 1390 | CCN1C(=O)CC[C@]2(C)C3CC[C@]4(C)C(C(C)CCCC(C)C)CCC4C3[C@@H](C)CC12 (stereo not given in full)
23 | 9.5 | 2120 | CC[C@H]1C=C2N(C)C(=O)CC[C@]2(C)C2CC[C@]3(C)C(C(C)CCCC(C)C)CCC3C21 (stereo not given in full)
24 | 2.7 | 280 | CC[C@H]1CC2NC(=O)CC[C@]2(C)C2CC[C@]3(C)C(C(C)CCCC(C)C)CCC3C21 (stereo not given in full)
25 | 9.5 | 1100 | CCC[C@H]1CC2NC(=O)CC[C@]2(C)C2CC[C@]3(C)C(C(C)CCCC(C)C)CCC3C21 (stereo not given in full)
26 | 186 | < 0.1 | C[C@]12CCC3C(CNC4=CC(=O)CC[C@@]43C)C1CCC2C(=O)NC(c1ccccc1)c1ccccc1 (stereo not given in full)
27 | 42 | 1300 | C=CCN1C(=O)CC[C@]2(C)C3CC[C@]4(C)C(C(C)CCCC(C)C)CCC4C3[C@@H](C)CC12 (stereo not given in full)
28 | 8.6 | 1750 | CN1C(=O)CC[C@@H]2c3ccc(Cl)cc3CC[C@H]21 [BEXLOSTERIDE]

Row | Compound | IC50 [1] [nM] | IC50 [2] [nM]
29 | CC(C)(C)NC(=O)[C@H]1CC[C@H]2[C@@H]3CC[C@H]4NC(=O)C=C[C@]4(C)[C@H]3CC[C@]12C [FINASTERIDE] | 52 | < 0.1
